From ChEMBL document CHEMBL5058577, “EUbOPEN Chemogenomics Library 2 (Multiplex)” (2022)

Test system: U2OS
Assay: Multiplex assay against U2OS
Format: toxicity, cell-based
Details: human
In short: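 Live cells carried four stains from seeding: Hoechst33342, BioTracker Green Microtubule Cytoskeleton Dye, MitoTracker Red and Annexin V Alexa Fluor 680. They were imaged on a CQ1 microscope at 37°C and 5% CO2 after compound addition. Using CellPathfinder machine-learning gating, cells were split into Hoechst high-intensity objects or normal cells, normal cells into healthy, pyknosed or fragmented nuclei, and pyknosed cells into mitotic or apoptotic; tubulin, mitochondrial-mass and membrane-permeability phenotypes are per cents of healthy-nucleus cells.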

[1] = 12 h, 1 µM, compound concentration 1 uM, replicate 1
[2] = 12 h, 1 µM, compound concentration 1 uM, replicate 2
[3] = 12 h, 10 µM, compound concentration 10 uM, replicate 1
[4] = 12 h, 10 µM, compound concentration 10 uM, replicate 2
[5] = 24 h, 1 µM, compound concentration 1 uM, replicate 1
[6] = 24 h, 1 µM, compound concentration 1 uM, replicate 2
[7] = 24 h, 10 µM, compound concentration 10 uM, replicate 1
[8] = 24 h, 10 µM, compound concentration 10 uM, replicate 2
[9] = 48 h, 1 µM, compound concentration 1 uM, replicate 1
[10] = 48 h, 1 µM, compound concentration 1 uM, replicate 2
[11] = 48 h, 10 µM, compound concentration 10 uM, replicate 1
[12] = 48 h, 10 µM, compound concentration 10 uM, replicate 2

Question: How did the “Population Apoptotic (%)” value [1] turn out when `N#Cc1cc(F)cc(-c2nc(-c3ccc(F)cn3)no2)c1` was run?
Answer: 55%

Question: What about the “Population Fragmented Nuclei (%)” value [1] of the same compound?
Answer: 24%

Question: What about the “Population Healthy Nuclei (%)” value [1] of the same compound?
Answer: 65%

Question: And the “Population Hoechst High Intensity Objects (%)” value [1]?
Answer: 1%

Question: And the “Population Membrane Permeable-Phenotype (%)” value [1]?
Answer: 5%

Question: What about the “Population Mitochondria Different-Phenotype (%)” value [1] of the same compound?
Answer: 0%

Question: What about the “Population Mitotic Cells (%)” value [1] of the same compound?
Answer: 44%

Question: And the “Population Normal (%)” value [1]?
Answer: 98%

Question: And the “Population Pyknosed Nuclei (%)” value [1]?
Answer: 10%

Question: And the “Population Tubulin-Different-Phenotype (%)” value [1]?
Answer: 3%

Question: What about the “Total Cell Count” value [1] of the same compound?
Answer: 178

Question: What about the “Population Apoptotic (%)” value [2] of the same compound?
Answer: 100%

Question: And the “Population Fragmented Nuclei (%)” value [2]?
Answer: 17%

Question: And the “Population Healthy Nuclei (%)” value [2]?
Answer: 79%

Question: What about the “Population Hoechst High Intensity Objects (%)” value [2] of the same compound?
Answer: 0%

Question: And the “Population Membrane Permeable-Phenotype (%)” value [2]?
Answer: 6%

Question: What about the “Population Mitochondria Different-Phenotype (%)” value [2] of the same compound?
Answer: 5%

Question: What about the “Population Mitotic Cells (%)” value [2] of the same compound?
Answer: 0%

Question: And the “Population Normal (%)” value [2]?
Answer: 99%

Question: And the “Population Pyknosed Nuclei (%)” value [2]?
Answer: 4%

Question: And the “Population Tubulin-Different-Phenotype (%)” value [2]?
Answer: 2%

Question: And the “Total Cell Count” value [2]?
Answer: 101

Question: And the “Population Apoptotic (%)” value [3]?
Answer: 76%

Question: What about the “Population Fragmented Nuclei (%)” value [3] of the same compound?
Answer: 33%

Question: What about the “Population Healthy Nuclei (%)” value [3] of the same compound?
Answer: 59%

Question: And the “Population Hoechst High Intensity Objects (%)” value [3]?
Answer: 1%

Question: What about the “Population Membrane Permeable-Phenotype (%)” value [3] of the same compound?
Answer: 8%

Question: What about the “Population Mitochondria Different-Phenotype (%)” value [3] of the same compound?
Answer: 2%

Question: And the “Population Mitotic Cells (%)” value [3]?
Answer: 23%

Question: What about the “Population Normal (%)” value [3] of the same compound?
Answer: 98%

Question: And the “Population Pyknosed Nuclei (%)” value [3]?
Answer: 6%

Question: What about the “Population Tubulin-Different-Phenotype (%)” value [3] of the same compound?
Answer: 2%

Question: And the “Total Cell Count” value [3]?
Answer: 196

Question: What about the “Population Apoptotic (%)” value [4] of the same compound?
Answer: 88%

Question: What about the “Population Fragmented Nuclei (%)” value [4] of the same compound?
Answer: 12%

Question: And the “Population Healthy Nuclei (%)” value [4]?
Answer: 81%

Question: And the “Population Membrane Permeable-Phenotype (%)” value [4]?
Answer: 7%

Question: What about the “Population Mitochondria Different-Phenotype (%)” value [4] of the same compound?
Answer: 4%

Question: What about the “Population Mitotic Cells (%)” value [4] of the same compound?
Answer: 11%

Question: And the “Population Tubulin-Different-Phenotype (%)” value [4]?
Answer: 1%

Question: And the “Total Cell Count” value [4]?
Answer: 151

Question: What about the “Population Apoptotic (%)” value [5] of the same compound?
Answer: 90%

Question: And the “Population Fragmented Nuclei (%)” value [5]?
Answer: 22%

Question: And the “Population Healthy Nuclei (%)” value [5]?
Answer: 66%

Question: What about the “Population Hoechst High Intensity Objects (%)” value [5] of the same compound?
Answer: 4%

Question: What about the “Population Membrane Permeable-Phenotype (%)” value [5] of the same compound?
Answer: 8%

Question: What about the “Population Mitochondria Different-Phenotype (%)” value [5] of the same compound?
Answer: 0%

Question: What about the “Population Mitotic Cells (%)” value [5] of the same compound?
Answer: 9%

Question: What about the “Population Normal (%)” value [5] of the same compound?
Answer: 95%

Question: And the “Population Pyknosed Nuclei (%)” value [5]?
Answer: 11%

Question: What about the “Population Tubulin-Different-Phenotype (%)” value [5] of the same compound?
Answer: 4%

Question: And the “Total Cell Count” value [5]?
Answer: 197

Question: And the “Population Fragmented Nuclei (%)” value [6]?
Answer: 8%

Question: What about the “Population Healthy Nuclei (%)” value [6] of the same compound?
Answer: 84%

Question: And the “Population Hoechst High Intensity Objects (%)” value [6]?
Answer: 0%

Question: And the “Population Membrane Permeable-Phenotype (%)” value [6]?
Answer: 2%

Question: And the “Population Mitochondria Different-Phenotype (%)” value [6]?
Answer: 3%

Question: What about the “Population Mitotic Cells (%)” value [6] of the same compound?
Answer: 10%

Question: And the “Population Normal (%)” value [6]?
Answer: 99%

Question: And the “Population Pyknosed Nuclei (%)” value [6]?
Answer: 8%

Question: What about the “Population Tubulin-Different-Phenotype (%)” value [6] of the same compound?
Answer: 2%

Question: What about the “Total Cell Count” value [6] of the same compound?
Answer: 126

Question: What about the “Population Apoptotic (%)” value [7] of the same compound?
Answer: 93%

Question: And the “Population Fragmented Nuclei (%)” value [7]?
Answer: 32%

Question: What about the “Population Healthy Nuclei (%)” value [7] of the same compound?
Answer: 60%

Question: What about the “Population Hoechst High Intensity Objects (%)” value [7] of the same compound?
Answer: 1%

Question: What about the “Population Membrane Permeable-Phenotype (%)” value [7] of the same compound?
Answer: 7%

Question: And the “Population Mitochondria Different-Phenotype (%)” value [7]?
Answer: 0%

Question: What about the “Population Mitotic Cells (%)” value [7] of the same compound?
Answer: 6%

Question: And the “Population Normal (%)” value [7]?
Answer: 98%

Question: And the “Population Pyknosed Nuclei (%)” value [7]?
Answer: 7%

Question: What about the “Population Tubulin-Different-Phenotype (%)” value [7] of the same compound?
Answer: 2%

Question: And the “Total Cell Count” value [7]?
Answer: 230

Question: And the “Population Apoptotic (%)” value [8]?
Answer: 88%

Question: And the “Population Fragmented Nuclei (%)” value [8]?
Answer: 9%

Question: And the “Population Healthy Nuclei (%)” value [8]?
Answer: 85%

Question: And the “Population Hoechst High Intensity Objects (%)” value [8]?
Answer: 0%

Question: And the “Population Membrane Permeable-Phenotype (%)” value [8]?
Answer: 5%

Question: What about the “Population Mitochondria Different-Phenotype (%)” value [8] of the same compound?
Answer: 1%

Question: And the “Population Mitotic Cells (%)” value [8]?
Answer: 11%

Question: And the “Population Normal (%)” value [8]?
Answer: 99%

Question: And the “Population Pyknosed Nuclei (%)” value [8]?
Answer: 4%

Question: And the “Population Tubulin-Different-Phenotype (%)” value [8]?
Answer: 1%

Question: What about the “Total Cell Count” value [8] of the same compound?
Answer: 216

Question: What about the “Population Apoptotic (%)” value [9] of the same compound?
Answer: 96%

Question: What about the “Population Fragmented Nuclei (%)” value [9] of the same compound?
Answer: 18%

Question: What about the “Population Healthy Nuclei (%)” value [9] of the same compound?
Answer: 71%

Question: What about the “Population Hoechst High Intensity Objects (%)” value [9] of the same compound?
Answer: 1%

Question: What about the “Population Membrane Permeable-Phenotype (%)” value [9] of the same compound?
Answer: 4%

Question: What about the “Population Mitochondria Different-Phenotype (%)” value [9] of the same compound?
Answer: 0%

Question: What about the “Population Mitotic Cells (%)” value [9] of the same compound?
Answer: 3%

Question: And the “Population Normal (%)” value [9]?
Answer: 98%

Question: What about the “Population Pyknosed Nuclei (%)” value [9] of the same compound?
Answer: 9%

Question: And the “Population Tubulin-Different-Phenotype (%)” value [9]?
Answer: 2%

Question: And the “Total Cell Count” value [9]?
Answer: 290

Question: What about the “Population Apoptotic (%)” value [10] of the same compound?
Answer: 100%

Question: And the “Population Fragmented Nuclei (%)” value [10]?
Answer: 15%

Question: And the “Population Healthy Nuclei (%)” value [10]?
Answer: 79%

Question: What about the “Population Mitochondria Different-Phenotype (%)” value [10] of the same compound?
Answer: 3%

Question: And the “Population Mitotic Cells (%)” value [10]?
Answer: 0%

Question: What about the “Population Pyknosed Nuclei (%)” value [10] of the same compound?
Answer: 5%

Question: What about the “Population Tubulin-Different-Phenotype (%)” value [10] of the same compound?
Answer: 1%

Question: What about the “Total Cell Count” value [10] of the same compound?
Answer: 199

Question: What about the “Population Apoptotic (%)” value [11] of the same compound?
Answer: 85%

Question: And the “Population Fragmented Nuclei (%)” value [11]?
Answer: 30%

Question: And the “Population Healthy Nuclei (%)” value [11]?
Answer: 62%

Question: What about the “Population Hoechst High Intensity Objects (%)” value [11] of the same compound?
Answer: 1%

Question: What about the “Population Membrane Permeable-Phenotype (%)” value [11] of the same compound?
Answer: 6%

Question: And the “Population Mitochondria Different-Phenotype (%)” value [11]?
Answer: 2%

Question: And the “Population Mitotic Cells (%)” value [11]?
Answer: 14%

Question: What about the “Population Normal (%)” value [11] of the same compound?
Answer: 98%

Question: What about the “Population Pyknosed Nuclei (%)” value [11] of the same compound?
Answer: 7%

Question: What about the “Population Tubulin-Different-Phenotype (%)” value [11] of the same compound?
Answer: 3%

Question: What about the “Total Cell Count” value [11] of the same compound?
Answer: 282

Question: And the “Population Apoptotic (%)” value [12]?
Answer: 94%

Question: And the “Population Fragmented Nuclei (%)” value [12]?
Answer: 10%

Question: And the “Population Healthy Nuclei (%)” value [12]?
Answer: 84%

Question: What about the “Population Membrane Permeable-Phenotype (%)” value [12] of the same compound?
Answer: 4%

Question: What about the “Population Mitotic Cells (%)” value [12] of the same compound?
Answer: 5%

Question: What about the “Population Pyknosed Nuclei (%)” value [12] of the same compound?
Answer: 5%

Question: And the “Population Tubulin-Different-Phenotype (%)” value [12]?
Answer: 2%

Question: What about the “Total Cell Count” value [12] of the same compound?
Answer: 344
